≈ marks a conversion by molar mass, not a printed value.
Legend:
[1] = tested on: Trypanosoma brucei gambiense; assay: Anti-trypanosomal activity against Trypanosoma brucei gambiense Feo bloodstream forms assessed as inhibition of parasite growth rate after 72 hrs by resazurin assay; format: functional, organism-based
Outline: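 Bloodstream-form Feo parasites in HMI9 with 10% FCS, 37 °C, 5% CO2. Log-phase cells harvested at 3000 × g and used at once. 10⁴ cells per well, with or without inhibitor (stocks in DMSO). Resazurin added and fluorescence read at 530 nm. Inhibition taken against drug-free wells. IC50 from dose–response curves ranging down to 10 ng/ml. Mean ± SD of three independent experiments.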

[2] = Cytotoxicity against rat L6 cells after 5 days by resazurin assay; format: cell-based
Outline: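 Rat myoblast L-6 cells in RPMI with 25 mM HEPES pH 7.3 and 10% fetal calf serum, 37 °C, 5% CO2. Compounds from DMSO stocks, final DMSO below 1%. Controls received DMSO only. Viability by resazurin conversion, fluorescence at 530 nm excitation and 590 nm emission after a further 4 h. CC50 is the mean ± SD of three independent experiments.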

[3] = Selectivity index, ratio of CC50 for rat L6 cells to IC50 for Trypanosoma brucei gambiense Feo; format: functional
Outline: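 Computed as CC50 (L-6 cells, resazurin) divided by IC50 (T. b. gambiense Feo bloodstream forms, resazurin). Both values are means of three independent experiments.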

[4] = tested on: Trypanosoma brucei gambiense; assay: Anti-trypanosomal activity against Trypanosoma brucei gambiense Feo bloodstream forms assessed as inhibition of parasite growth rate at 50 ug/mL after 72 hrs by resazurin assay; format: functional; conditions: read-out: GI
Outline: (§1)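 Fixed-concentration screen of bloodstream-form Feo parasites, 10⁴ cells per well, cultured in HMI9 with 10% FCS at 37 °C, 5% CO2. Most compounds tested at 50, 10 and 1; some at 100, 20 and 2. Growth measured by resazurin fluorescence at 530 nm. Percent inhibition calculated against untreated wells.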

[5] = tested on: Trypanosoma brucei gambiense; assay: Anti-trypanosomal activity against Trypanosoma brucei gambiense Feo bloodstream forms assessed as inhibition of parasite growth rate at 10 ug/mL after 72 hrs by resazurin assay; format: functional; conditions: read-out: GI; outline: as §1
[6] = tested on: Trypanosoma brucei gambiense; assay: Anti-trypanosomal activity against Trypanosoma brucei gambiense Feo bloodstream forms assessed as inhibition of parasite growth rate at 1 ug/mL after 72 hrs by resazurin assay; format: functional; conditions: read-out: GI; outline: as §1
[7] = tested on: Trypanosoma brucei gambiense; assay: Potency index, ratio of IC50 for nifurtimox to IC50 for test compound against Trypanosoma brucei gambiense Feo bloodstream forms assessed as inhibition of parasite growth rate after 72 hrs by resazurin assay; format: functional
Trypanosoma cruzi = assay: Anti-trypanosomal activity against Trypanosoma cruzi Y; format: functional, organism-based
[8] = tested on: Trypanosoma brucei brucei; assay: Anti-trypanosomal activity against Trypanosoma brucei brucei; format: functional, organism-based
[9] = tested on: Trypanosoma brucei rhodesiense; assay: Anti-trypanosomal activity against Trypanosoma brucei rhodesiense; format: functional, organism-based
[10] = tested on: Trypanosoma brucei gambiense; assay: Anti-trypanosomal activity against Trypanosoma brucei gambiense Feo bloodstream forms assessed as inhibition of parasite growth rate at 100 ug/mL after 72 hrs by resazurin assay; format: functional; conditions: read-out: GI; outline: as §1
[11] = tested on: Trypanosoma brucei gambiense; assay: Anti-trypanosomal activity against Trypanosoma brucei gambiense Feo bloodstream forms assessed as inhibition of parasite growth rate at 20 ug/mL after 72 hrs by resazurin assay; format: functional; conditions: read-out: GI; outline: as §1
[12] = tested on: Trypanosoma brucei gambiense; assay: Anti-trypanosomal activity against Trypanosoma brucei gambiense Feo bloodstream forms assessed as inhibition of parasite growth rate at 2 ug/mL after 72 hrs by resazurin assay; format: functional; conditions: read-out: GI; outline: as §1

IC50 [1]	Compound	inhibition of growth at 50 µg/mL [4]	inhibition of growth at 10 µg/mL [5]	inhibition of growth at 1 µg/mL [6]	also measured
4.4 µM	CC1CS(=O)(=O)CCN1/N=C/c1ccc([N+](=O)[O-])o1 (configuration not stated) [NIFURTIMOX]	–	–	–	CC50 at 120 h [2]: 78.2 µM; Ratio CC50/IC50 [3]: 17.8
21.7 µM	Cc1ccc(N2C(=O)/C(=C/N3N=C(c4ccc5ccccc5c4)CC3c3ccc(Cl)cc3)SC2=S)cc1 (configuration not stated)	41.7%	59.4%	27.6%	–
0.7 µM	COc1ccc(C2=NN(/C=C3\SC(=S)N(c4cccc(OC(C)=O)c4)C3=O)C(c3ccccc3O)C2)cc1 (configuration not stated)	89.5%	91.7%	90.1%	CC50 at 120 h [2]: 40 µM; Ratio CC50/IC50 [3]: 57.1; Ratio IC50 [7]: 6
10.8 µM	COc1ccc(C2CC(c3ccccc3)=NN2/C=C2\SC(=S)N(c3cccc(OC(C)=O)c3)C2=O)cc1 (configuration not stated)	97.2%	97.5%	79.3%	–
1.9 µM	CC(=O)Oc1cccc(N2C(=O)/C(=C/N3N=C(c4ccccc4)CC3c3ccc(Cl)cc3)SC2=S)c1 (configuration not stated)	90.3%	91.4%	42.1%	–
–	CCC1SC(N/N=C/CSc2ccccc2)=NC1=O (configuration not stated)	–	–	–	IC50 (Trypanosoma cruzi): 0.3 µM
–	O=C1/C(=C/N2N=C(c3ccc4ccccc4c3)CC2c2ccc(Cl)cc2)SC(=S)N1Cc1ccco1 (configuration not stated)	59.6%	45.3%	29%	–
0.6 µM	COc1ccc(C2CC(c3ccc4ccccc4c3)=NN2/C=C2\SC(=S)N(C)C2=O)cc1 (configuration not stated)	97.1%	97.2%	97.2%	CC50 at 120 h [2]: 175 µM; Ratio CC50/IC50 [3]: 292; Ratio IC50 [7]: 6
1.1 µM	CC(=O)Oc1cccc(N2C(=O)/C(=C/N3N=C(c4ccccc4)CC3c3ccccc3O)SC2=S)c1 (configuration not stated)	90.9%	93.8%	83.1%	CC50 at 120 h [2]: 13.6 µM; Ratio CC50/IC50 [3]: 12.4
13.2 µM	O=C1NC(=S)S/C1=C\N1N=C(c2ccc3ccccc3c2)CC1c1ccc(F)cc1 (configuration not stated)	85.4%	85%	19.9%	–
10.5 µM	CN(C)c1ccc(C2CC(c3ccccc3)=NN2/C=C2\SC(=S)NC2=O)cc1 (configuration not stated)	74%	76.2%	30.2%	–
–	COc1ccc(C2CC(c3ccccc3)=NN2C2=NC(=O)S/C2=C\c2ccc([N+](=O)[O-])cc2)cc1 (configuration not stated)	–	–	–	IC50 [8]: 3.01 µg/mL (≈ 6.21 µM)
–	COc1ccc(C2CC(c3ccc4ccccc4c3)=NN2/C=C2\SC(=S)N(Cc3ccco3)C2=O)cc1 (configuration not stated)	54.6%	32.1%	19.4%	–
18.6 µM	COc1ccc(C2CC(c3ccc4ccccc4c3)=NN2/C=C2\SC(=O)NC2=S)cc1 (configuration not stated)	87.2%	74.7%	19.7%	–
–	COc1ccc(C2=NN(/C=C3\SC(=S)N(c4ccc(C)cc4)C3=O)C(c3ccc(OC)cc3)C2)cc1 (configuration not stated)	23.1%	55.5%	44.5%	–
2.1 µM	CN1C(=O)/C(=C/NCC(=O)N2N=C(c3ccc4ccccc4c3)CC2c2ccc(Cl)cc2)SC1=S (configuration not stated)	93.5%	86.9%	52%	–

IC50 [1]	Compound	inhibition of growth at 50 µg/mL [4]	inhibition of growth at 10 µg/mL [5]	inhibition of growth at 1 µg/mL [6]	also measured
–	CC1=NN(C2=NC(=O)CS2)C(c2ccccc2)C1 (configuration not stated)	–	–	–	IC50 [9]: 12 µg/mL (≈ 46.3 µM)
2.5 µM	COc1ccc(C2=NN(/C=C3\SC(=S)N(c4ccc(C)cc4)C3=O)C(c3ccc(Cl)cc3)C2)cc1 (configuration not stated)	40.2%	70.4%	62.8%	–
4.6 µM	COc1ccc(C2CC(c3ccccc3)=NN2C(=O)CN/C=C2\SC(=S)N(C)C2=O)cc1 (configuration not stated)	96.1%	96.5%	62.3%	–
> 98.9 µM	COc1ccc(C2=NN(/C=C3\SC(=S)N(Cc4ccco4)C3=O)C(c3ccc(OC)cc3)C2)cc1 (configuration not stated)	12.8%	48.2%	38.7%	–
–	CN1C(=O)/C(=C/N2N=C(c3ccccc3)CC2c2ccc(Cl)cc2)SC1=S (configuration not stated)	–	–	–	inhibition of growth at 100 µg/mL [10]: 56%; inhibition of growth at 20 µg/mL [11]: 42%; inhibition of growth at 2 µg/mL [12]: 8.2%
> 1 µM	CN1C(=O)/C(=C/N2N=C(c3ccc4ccccc4c3)CC2c2ccc(Cl)cc2)SC1=S (configuration not stated)	97%	97.2%	97.1%	CC50 at 120 h [2]: 154 µM
16.5 µM	CC(=O)Oc1cccc(N2C(=O)/C(=C/N3N=C(c4ccc5ccccc5c4)CC3c3ccc(Cl)cc3)SC2=S)c1 (configuration not stated)	90.6%	89.9%	66.7%	–
> 20.1 µM	Cc1ccc(N2C(=O)/C(=C/N3N=C(c4ccccc4)CC3c3ccc(N(C)C)cc3)SC2=S)cc1 (configuration not stated)	5.8%	51.9%	39.8%	–
3.5 µM	O=C1NC(=S)/C(=C/N2N=C(c3ccccc3)CC2c2ccccc2O)S1 (configuration not stated)	85.8%	93.3%	61%	–
1.5 µM	CN1C(=O)/C(=C/NCC(=O)N2N=C(c3ccc4ccccc4c3)CC2c2ccc(F)cc2)SC1=S (configuration not stated)	95.6%	94.8%	46.6%	–
1.5 µM	COc1ccc(C2CC(c3ccccc3)=NN2/C=C2\SC(=S)N(c3ccc(C)cc3)C2=O)cc1 (configuration not stated)	17.8%	69.2%	52.5%	–
1.2 µM	COc1ccc(C2CC(c3ccc4ccccc4c3)=NN2/C=C2\SC(=S)N(c3cccc(OC(C)=O)c3)C2=O)cc1 (configuration not stated)	94.7%	95.8%	87.6%	CC50 at 120 h [2]: > 172 µM; Ratio CC50/IC50 [3]: >143.8
1.2 µM	CC(=O)Oc1cccc(N2C(=O)/C(=C/N3N=C(c4ccccc4)CC3c3ccc(N(C)C)cc3)SC2=S)c1 (configuration not stated)	81.6%	84.9%	53.1%	CC50 at 120 h [2]: > 184 µM; Ratio CC50/IC50 [3]: >153.6
–	COc1ccc(C2CC(c3ccccc3)=NN2/C=C2\SC(=S)N(Cc3ccco3)C2=O)cc1 (configuration not stated)	46.6%	67.3%	37.9%	–
14.7 µM	COc1ccc(C2CC(c3ccccc3)=NN2/C=C2\SC(=S)NC2=O)cc1 (configuration not stated)	91.5%	92.3%	21.9%	–
